Compound activity deposited in PubChem by several laboratories.
GLD-1 RNA inh: GLD-1-TGE RNA interaction inhibition (C. elegans). 0.44% of 320,000 active. AID 2280. purified GLD-1 + fluorescein TGE RNA, fluorescence polarization. inhibition, % at 5.96 µM;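 active = percent inhibition above a per-plate cutoff, the plate mean of test compounds plus 3 SD, cut at about 30% in these data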;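 note: 0% = DMSO wells with GLD-1 and probe and 100% = wells lacking GLD-1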
VIM-2 inhibitor: inhibitors of Pseudomonas aeruginosa VIM-2 metallo-beta-lactamase; purified VIM-2, nitrocefin hydrolysis, epi-absorbance fluorescence; 0.89% of 290,000 active; inhibition, % at 5.6 µM;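 active = inhibition above the mean of all tested compounds plus 3 SD, cutoff set per screening run, cut at about 7.5% in these data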;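 note: red hydrolysis product quenches plate fluorescence so inhibitors raise well fluorescence; 0% = enzyme with DMSO and 100% = DMSO without enzyme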
Bcl-xL primary: inhibitors of human Bcl-xL; Q07817; GST-Bcl-xL / FITC-Bim BH3 peptide fluorescence polarization; inhibition, % at 10.9 µM; 0.7% of 320,000 active;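 active = inhibition above the mean of all tested compounds plus 3 SD, cutoff set per campaign, cut at about 30% in these data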;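 note: 0% = DMSO wells and 100% = unlabeled Bim-BH3 peptide competitor; inhibitors lower millipolarization by displacing the labeled peptide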
Target sequence (Q07817 whole entry, looked up): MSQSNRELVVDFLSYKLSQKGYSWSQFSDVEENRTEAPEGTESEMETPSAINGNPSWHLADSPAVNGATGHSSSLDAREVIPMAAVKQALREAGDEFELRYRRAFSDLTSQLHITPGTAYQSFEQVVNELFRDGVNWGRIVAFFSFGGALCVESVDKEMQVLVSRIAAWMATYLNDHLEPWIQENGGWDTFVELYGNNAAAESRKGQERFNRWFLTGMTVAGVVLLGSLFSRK
IMP-1 inhibitor: inhibitors of Pseudomonas aeruginosa IMP-1 metallo-beta-lactamase; purified IMP-1, nitrocefin hydrolysis, epi-absorbance fluorescence; inhibition, % at 5.6 µM; 0.45% of 290,000 active;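 active = inhibition above the mean plus 3 SD of all compounds in the same screening run, cut at about 4.5% in these data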;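 note: 0% = IMP-1 with DMSO and 100% = DMSO wells lacking enzyme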
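system = purified recombinant IMP-1 beta-lactamase | amount = 0.2 nM IMP-1, as dispensed | medium = HEPES buffer pH 7.1 with ZnSO4 and Brij 35 | times = 25 °C, 15 min preincubation, 25 min reaction | detection = plate fluorescence quenching by hydrolysis product, ex 480/em 530 nm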
MEX-5 binding: C. elegans MEX-5 TCR-2 RNA binding activity; activity score (negative = inhibition of binding), % at 10 µM; 0.38% of 300,000 active; MEX-5/FITC-TCR2 RNA binding, fluorescence polarization; active compounds read low; Q9XUB2;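 active = inhibition past about -25% in most replicates, and total fluorescence under double the plate's negative control median, limit read from the data; inconclusive = replicates evenly split on the limit, or fluorescence at least double controls; inactive = too little inhibition in most replicates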;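 note: 0% = DMSO and -100% = 5 µM competing unlabeled TCR2 RNA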
EBV gp42 inh: EBV gp42 inhibition. Q1HVG2. Fluorescence polarization binding assay, mP read-out. inhibition, % (tested at 21.74 µM). 0.42% of 220,000 active. AID 1085; in the data active = inhibition above about 50%
Target sequence (Q1HVG2 whole entry, looked up): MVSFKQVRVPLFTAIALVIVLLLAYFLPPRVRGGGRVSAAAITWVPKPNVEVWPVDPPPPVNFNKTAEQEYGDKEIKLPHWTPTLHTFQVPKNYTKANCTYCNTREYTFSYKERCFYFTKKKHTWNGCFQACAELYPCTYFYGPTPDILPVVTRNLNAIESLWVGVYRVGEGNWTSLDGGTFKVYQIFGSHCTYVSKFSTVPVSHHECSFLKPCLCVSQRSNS
Numbers without * were called inactive; ? = inconclusive; . = no result given. Compounds with a hit are over-represented: about 2.2% of the library has one in this group of screens.

SMILES | GLD-1 RNA inh | VIM-2 inhibitor | Bcl-xL primary | IMP-1 inhibitor | MEX-5 binding | EBV gp42 inh
COCCNc1c2c(nc3c(-c4ccccc4)c(C)nn13)CCC2 | 13 | 6 | 4 | -3 | . | 4
N#C/C(=C\c1ccc(OCc2ccc(Br)cc2)cc1)C(=O)Nc1cccc(C(=O)O)c1 | 2 | -5 | 6 | 6.3* | -1 | .
CCCC(C(=O)Nc1ccncc1)c1ccccc1 (stereo not drawn) | -11 | 0 | 0 | -1 | 1 | .
Cn1cc(Cl)c(C(=O)Nc2nc3ccc(Cl)cc3s2)n1 | 1 | -1 | 2 | -3 | 0 | 4
CCCNC(=O)CN1CCN(c2cc3ccccc3c(Cl)n2)CC1 | 10 | -1 | 17 | -2 | -4 | .
CCOC(=O)/C(=C/C=C1\Sc2cc(OCC)c(OCC)cc2N1CC)C(C)=O | -248 | 7 | -125 | 6.2* | 17 | -295
CCOC(=O)c1c2ccc(OCC(=O)N/N=C/c3ccc(C)cc3)cc2n2ccccc12 | 5 | -1 | 8 | -3 | -29* | 43
CCOC(=O)c1c(-c2cccs2)csc1NC(=O)c1ccncc1 | 1 | -3 | 3 | -3 | 0 | -7
CCOC(=O)CC(=O)CSc1nc(CC)c(C)cc1C#N | -4 | 1 | -6 | -1 | -1 | -4
Cc1cc(NC(=O)CSc2nnc(C)n2C)no1 | 3 | -4 | 2 | -2 | 0 | .
Cc1cc(S(=O)(=O)N2CCOCC2)ccc1OCC(=O)Nc1ccc(Br)cc1F | 0 | 0 | 2 | -3 | -1 | .
CC(Nc1nc(-c2ccc(F)cc2)cs1)c1nc2cc(Cl)c(Cl)cc2n1CCCO (stereo not drawn) | 8 | . | 2 | . | 2 | .
CC1=C(C#N)C(=O)OC(C)(C)C1 | 63* | -1 | 86* | -3 | -47* | 15
Cc1cc(C)cc(C(=O)NCC(=O)NNC(=O)CSc2ccccc2F)c1 | 4 | . | 4 | . | . | .
CC1CCCCN1CCCNC(=O)c1c(O)nc2ccccn2c1=O (stereo not drawn) | 3 | -1 | 7 | -1 | 1 | .
Cc1cccc(-n2c(C)n[nH]c2=S)c1 | -1 | 8.0* | 8 | -2 | -1 | -25
Cc1cccc(C)c1OCc1cc(C(=O)N(Cc2c(C)nn(C)c2C)C2CC2)no1 | 1 | -2 | 4 | -1 | 0 | .
CCCn1c(SCC(=O)NC2CCC(C)CC2)n[nH]c1=O (stereo not drawn) | 10 | . | 41* | . | . | .
ON=C1c2cc(OCCN3CCCCC3)ccc2-c2ccc(OCCN3CCCCC3)cc21 | -7 | 6 | 3 | 5.6* | 0 | .
Cc1ccccc1-n1ccnc1SCC(=O)Nc1cccc(S(=O)(=O)NC2=NCCC2)c1 | 2 | . | . | . | . | .
O=C(N/N=C/c1cccnc1)c1cc(O)c(O)c(O)c1 | 8 | 0 | 15 | -2 | -31* | .
O=C(Nc1c2ccccc2nc2ccccc12)C(Cl)(Cl)Cl | 19 | 2 | 36* | -3 | -1 | 8
CN(C)C(=O)c1ccc(NC(=O)COC(=O)C2(c3ccccc3)CCCC2)cc1 | 6 | . | . | . | . | .
COc1cccc(F)c1C(=O)NC(=O)Nc1ccc2nc(C)oc2c1 | 91* | 0 | 119* | 1 | -31* | 27
CCC(CC)C(=O)NCc1ccc2c(c1)cc(C)n2C | 11 | -2 | 1 | 0 | 0 | -19
SMILES | GLD-1 RNA inh | VIM-2 inhibitor | Bcl-xL primary | IMP-1 inhibitor | MEX-5 binding | EBV gp42 inh
CCOC(=O)CSc1nc(N2CCOCC2)c2c(c1C#N)CC(C)(C)N(C)C2 | 73* | -1 | 59* | 0 | -1 | -13
O=C(CSc1nc2ccsc2c(=O)n1CC1CCC(C(=O)O)CC1)c1ccc(Cl)cc1 (stereo not drawn) | 2 | -1 | 2 | 14* | -1 | 4
O=C(O)C1Nc2c(O)cccc2C2C=CCC12 (stereo not drawn) | 3 | 12* | 62* | -2 | . | 108*
OCCCNC(=S)Nc1ccc2nc(-c3ccccn3)c(-c3ccccn3)nc2c1 | 30 | -1 | 46* | -2 | -7 | 7
CCc1ccc2nc(SCC(=O)Nc3ccccc3N3CCOCC3)c(C#N)cc2c1 | -12 | -1 | 1 | -1 | 0 | -4
COc1ccc2c(c1)c1nc3ccccc3nc1n2CC(=O)OC(C)C | 8 | -4 | 60* | -1 | ? | 91*
c1ccc(CNc2ccccn2)cc1 | 0 | -3 | 5 | -2 | -1 | .
O=C1COc2ccc(C(=O)COC(=O)c3cc(S(=O)(=O)N4CCOCC4)ccc3F)cc2N1 | -8 | -2 | 60* | -2 | 0 | .
Cn1c(=O)c2c(nc(SCC(=O)N3CCCCCC3)n2C)n(C)c1=O | -1 | 1 | 1 | -3 | 1 | -11
Cc1ccccc1NC(=S)NCc1ccc2c(c1)cc(C)n2C | 5 | -5 | -2 | 43* | 2 | 5
Cc1ccc(N2C(=O)[C@@H]3[C@H](C2=O)C2c4ccccc4C=CN2[C@@H]3C(=O)c2ccco2)c(C)c1 (stereo partly drawn) | 62* | 0 | 73* | -2 | 5 | .
O=C1/C(=C/c2ccco2)CCc2ccccc21 | 5 | 2 | 8 | 3 | 2 | -4
CCOCCCn1c(=N)c(S(=O)(=O)c2ccccc2)cc2c(=O)n3cc(C)ccc3nc21 | 7 | 11* | 5 | -3 | -13 | .
CC(=O)N1c2ccc(S(=O)(=O)N(C)CC(=O)Nc3ccccc3C)cc2CC1C (stereo not drawn) | -5 | -4 | -2 | 4.8* | 3 | .
CCOc1ccc2c(c1)/C(=C(\C(Cl)=C(Cl)Cl)[N+](=O)[O-])N2 | 89* | -2 | 130* | -2 | -44* | -3
CCCCS(=O)(=O)Nc1ccc(N2CCOCC2)c(S(=O)(=O)N2CCOCC2)c1 | -4 | -3 | -1 | -3 | 1 | .
Cc1cccc(OCC(=O)NCC(C)(C)N2CCOCC2)c1 | 4 | . | 1 | . | . | .
CCOc1cc(Br)c(CN2C(=O)NC3(CCCCCC3)C2=O)cc1OCC | 0 | 0 | 2 | -2 | 2 | .
CCNCCNC(=O)c1c(O)c2cccc3c2n(c1=O)CCC3 | -1 | 8.5* | 2 | -2 | 3 | -17
CC1=Nc2cccc3cccc(c23)N1C | 5 | 4 | 1 | -11 | -29* | -18
COc1ccc(OC)c(S(=O)(=O)Nc2ccc(F)cc2)c1 | 6 | -2 | 5 | -5 | 2 | -17
NC(=O)C1CCN(CC(O)COCc2ccccc2Cl)CC1 (stereo not drawn) | 4 | -1 | 2 | -2 | 1 | .
CCOC(=O)Cc1csc(NC(=O)c2sc3nc4cc(C)ccc4cc3c2N)n1 | -17 | -3 | 18 | -6 | -50* | 25
Cc1cc(NCCN2CCOCC2)c2ccc3ccccc3c2n1 | 6 | 8.8* | 1 | -3 | 0 | -22
